SMILES strings stand for the structures. Where two headings read alike, the source gives them in different places.

We go through nine compounds from publication PMC4618637 (Pharmacology Research & Perspectives, 2015).

Data set [1] is described as follows: Recovery of TU-100 ingredients in small intestinal luminal contents. The data set is classed as in vivo, rat. The conditions noted are these: for Effect of β-glucuronidase treatment on luminal amounts: rat small intestinal contents. The gist of the method:
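Fasted male Sprague Dawley rats (n = 3 per time) were killed 0.083–4 h after oral TU-100 with maltose. The small intestine was ligated into quarters (sites 1–4, oral to anal), and contents were collected with cold water to 10 mL and stored at −80°C. Aliquots, with or without β-glucuronidase (final 0.1 U/μL, pH 6.0, 37°C), were mixed with HBSS/30% acetonitrile and internal standard, then analysed by LC-MS/MS. Amount per site was expressed as % of dosed ingredient; mean ± SD.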

The format of data set [2] is in vivo. The conditions noted are these: human ileal effluent 4 h after 5 g TU-100 oral. The gist of the method: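 Subjects were 10 ileostomy patients (2 male, 8 female), with stoma made at least 2 weeks prior and normal small intestine by enteroscopy. Those given kampo medicine within 4 weeks were excluded. A new bag was fitted, then 5 g TU-100 drug product (0.42 g drug substance) was taken, followed by an unrestricted breakfast. Effluent was collected at 4 h and frozen at −80°C. Liquid–liquid extraction used pH 5.0 ammonium acetate/PEG, methanol and internal standard, with or without β-glucuronidase (final 0.1 U/μL, 37°C), before LC-MS/MS. Results were expressed as % of ingested amount.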

Data set [3] is classed as in vivo, rat. The settings on record: for Effect of β-glucuronidase treatment on blood concentrations: rat blood, data not shown. The gist of the method: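 Male Sprague Dawley rats (7 weeks, 274.2–317.7 g) were fasted 16 h and had jugular vein catheters placed 2 days earlier. Single oral TU-100 drug substance was given at 0.3 g/kg with 2.4 g/kg maltose (n = 5), or 0.9 g/kg with 7.2 g/kg maltose for 6G/6S. Plasma was taken at 0.083–24 h and analysed by LC-MS/MS after acetonitrile/methanol precipitation with internal standard. Cmax observed; AUC0–last; t1/2 = ln2/ke.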

A short description of data set [4]: Portal blood pharmacokinetics of TU-100 ingredients after single oral TU-100. The data set is classed as in vivo, rat. In a few lines:
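Purchased male Sprague Dawley rats with hepatic portal vein catheters were fasted 16 h. They received oral TU-100 drug substance at 0.3 g/kg plus 2.4 g/kg maltose (n = 5). Portal plasma was sampled at 0.083, 0.25, 0.5, 1, 2, 4, 8 and 24 h and stored at −80°C. Samples were protein-precipitated with internal standard, optionally treated with β-glucuronidase (final 0.1 U/μL, pH 6.0, 37°C), then run on LC-MS/MS. Cmax and tmax were observed; AUC0–last was taken to the last detected time; values mean ± SD.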

For data set [5] the following is noted: isotope-labeled 6S administered orally; ref Asami et al. [2010]; cited from earlier work.
[6] abbreviates: all sites, all rats, all time points, data not shown.
Where [7] appears, read: rat peripheral blood, oral TU-100 0.3 g/kg, untreated, mean ± SD, n = 5.
The mark [8] stands for this setting: site 3 and 4, at 30 min and 1 h (Fig. 2).
Setting [9] is: site 4, at 2 h and 4 h (Fig. 2).
Setting [10] is: male, Sprague Dawley, rat, plasma from portal blood, po, 0.3 g/kg.
Setting [11] is: male, Sprague Dawley, rat, plasma from peripheral blood, po, 0.3 g/kg.
The mark [12] stands for this setting: male, Sprague Dawley, rat, plasma from peripheral blood, po, 0.9 g/kg.

By Cmax is commonly meant the maximum level reached in the sampled fluid or tissue. For orientation: Tmax means the time from dosing to the highest level. Consider `C/C=C/C=C/C=C\CC/C=C/C(=O)NCC(C)(C)O` [HAS, hydroxy-α-sanshool], for which, in data set [1] (setting [6]), the “Level in luminal contents as % of the ingested amount” value (from here on “Level in luminal contents as %”) was < 1% and the “Level in small intestinal luminal contents” value is given as “below 10 μg/site”. Moreover, in data set [2] (β-glucuronidase treatment −), the “% of ingested TU-100, Max” value is listed as 0.4% and the “% of ingested TU-100, Median” value is listed as “B.L.Q”. In addition, the “Effect of β-glucuronidase treatment on blood concentrations” value (“Effect … on blood concentrations” for short) in data set [3] is on record as “no effect”. Further, in data set [3] (setting [7]), the AUCall worked out at 951 ± 264 ng·h/mL, the AUClast turned out to be 951 ± 264 ng·h/mL, the maximum concentration (Cmax) is listed as 778 ± 276 ng/mL and the Tmax is given as 0.283 ± 0.209 h. Also, in data set [3] (setting [7]), the t1/2 is listed as 3.01 ± 2.90 h. Also, the “Time for blood concentration to reach almost 0” value in data set [3] (rat portal and peripheral blood) is recorded as ≤ 5 h.

On to `C/C=C/C=C/C=C\CC/C=C/C=C/C(=O)NCC(C)C` [GS, γ-sanshool], for which, in data set [2] (β-glucuronidase treatment −), the “% of ingested TU-100, Max” value turned out to be 68.1% and the “% of ingested TU-100, Median” value came out at 4.1%.

For orientation: AUC means concentration integrated over time. Higher therefore signals high exposure. As usually defined, the AUC(0-t) is the area under the concentration-time curve up to a stated or last time point. Higher therefore signals more exposure. In the case of `CC(C)=CCC[C@](C)(O[C@@H]1O[C@H](CO[C@@H]2O[C@H](CO)[C@@H](O)[C@H](O)[C@H]2O)[C@@H](O)[C@H](O)[C@H]1O)[C@H]1CC[C@]2(C)[C@@H]1[C@H](O)C[C@@H]1[C@@]3(C)CC[C@H](O[C@@H]4O[C@H](CO)[C@@H](O)[C@H](O)[C@H]4O[C@@H]4O[C@H](CO)[C@@H](O)[C@H](O)[C@H]4O)C(C)(C)[C@@H]3CC[C@]12C` [Rb1, ginsenoside Rb1], the “Effect of β-glucuronidase treatment on luminal amounts” value in data set [1] is reported as “did not have a significant effect”. Also, in data set [1] (setting [8]), the “Level in luminal contents as %” value is “around 10%”. The “Level in luminal contents as %” value in data set [1] (setting [9]) was ~50%. In addition, in data set [4] (setting [10]), the AUC turned out to be 28.7 ± 6.29 ng·h/mL, the area under the curve AUC(0-t) was found to be 28.7 ± 6.29 ng·h/mL, the highest level (Cmax) was 2.1 ± 1.13 ng/mL and the Tmax came to 6 ± 2.31 h. Further, in data set [2] (β-glucuronidase treatment −), the “% of ingested TU-100, Max” value came out at 77.5% and the “% of ingested TU-100, Median” value is reported as 59.1%. The Tmax in data set [3] (male, Sprague Dawley, rat, plasma (peripheral and portal blood), oral, 0.3 g/kg) is ~4 h. Also, in data set [3] (setting [11]), the AUC was determined as 34.3 ± 12 ng·h/mL, the exposure AUC(0-t) was 34.3 ± 12 ng·h/mL, the peak level (Cmax) was 2.12 ± 0.759 ng/mL and the Tmax amounted to 4.8 ± 1.79 h. Moreover, the “Effect … on blood concentrations” value in data set [3] is given as “no effect”.

As a reminder, the half-life is how long it takes for the measured level to halve. Read a low half-life as rapid decline. As for `CCCCC[C@H](O)CC(=O)CCc1ccc(O)c(OC)c1` [6G, [6]-gingerol], the “6G in luminal contents as % of the ingested amount” value in data set [1] (all sites, at 30 min (Fig. 3)) was “below 2%”. In addition, in data set [1] (sites 3 and/or 4, after 1 h (Fig. 3)), the “Unconjugated 6G in luminal contents as % of the ingested amount” value was 2–3%. In addition, in data set [4] (setting [10]), the area under the curve (AUC) was 59.7 ± 40.4 ng·h/mL, the AUC(0-t) worked out at 59.7 ± 40.4 ng·h/mL, the concentration peaked (Cmax) at 38.3 ± 31.8 ng/mL and the Tmax is 1.31 ± 1.8 h. In data set [4] (setting [10]), this compound had a half-life of 1.79 h. The “Peak concentration of 6G and its conjugates relative to that of HAS” value in data set [4] (rat portal blood) is listed as “about one-fifth”. The “% of ingested TU-100, Median” value in data set [2] (β-glucuronidase treatment −) was “B.L.Q”. Moreover, in data set [3] (setting [12]), the AUC was found to be 0.974 ± 0.839 ng·h/mL, the AUC(0-t) is 0.974 ± 0.839 ng·h/mL, the concentration peaked (Cmax) at 0.676 ± 0.479 ng/mL and the Tmax came to 0.466 ± 0.857 h.

Consider `C/C=C/C=C/C=C/CC/C=C/C(=O)NCC(C)(C)O` [HBS, hydroxy-β-sanshool], for which, in data set [1] (setting [6]), the “Level in luminal contents as %” value was < 1% and the “Level in small intestinal luminal contents” value is on record as “below 10 μg/site”. Also, in data set [2] (β-glucuronidase treatment −), the “% of ingested TU-100, Median” value is recorded as “B.L.Q”. The “Effect … on blood concentrations” value in data set [3] is “no effect”.

With `CCCCCCCCC/C=C/C(=O)CCc1ccc(O)c(OC)c1` [10S, [10]-shogaol], in data set [2] (β-glucuronidase treatment +), the “% of ingested TU-100, Max” value came to 3.5% and the “% of ingested TU-100, Median” value is given as 0.8%. Further, the “% of ingested TU-100, Median” value in data set [2] (β-glucuronidase treatment −) is given as “B.L.Q”.

With `CCCCCCCCC[C@H](O)CC(=O)CCc1ccc(O)c(OC)c1` [10G, [10]-gingerol], the “% of ingested TU-100, Max” value in data set [2] (β-glucuronidase treatment +) was 9.1%. Further, the figures for the “% of ingested TU-100, Median” value in data set [2] (β-glucuronidase treatment +) and in data set [2] (β-glucuronidase treatment −) were 4.3% and “B.L.Q”, respectively.

Take `CC(C)=CCC[C@](C)(O[C@@H]1O[C@H](CO)[C@@H](O)[C@H](O)[C@H]1O)[C@H]1CC[C@]2(C)[C@@H]1[C@H](O)C[C@@H]1[C@@]3(C)CC[C@H](O)C(C)(C)[C@@H]3[C@@H](O[C@@H]3O[C@H](CO)[C@@H](O)[C@H](O)[C@H]3O)C[C@]12C` [Rg1, ginsenoside Rg1]: in data set [1], the “Effect of β-glucuronidase treatment on luminal amounts” value was “did not have a significant effect”. Besides, the “Level in luminal contents as %” value in data set [1] (setting [8]) is given as “around 10%”; in data set [1] (setting [9]) it was ~30%. The “% of ingested TU-100, Max” value in data set [2] (β-glucuronidase treatment −) was 114.0%. For the same compound, in data set [2] (β-glucuronidase treatment −), the “% of ingested TU-100, Median” value stood at 91.5%. The Blood concentrations result in data set [3] (rat blood after oral TU-100) is given as “too low to obtain reliable data”.

In the case of `CCCCC/C=C/C(=O)CCc1ccc(O)c(OC)c1` [6S, [6]-shogaol], in data set [1] (all sites, all rats, all time points (Fig. 3)), the “Presence of 6S and its conjugates in luminal contents” value is “virtually absent”. Further, in data set [4] (rat portal blood), the “Portal blood levels of 6S and its conjugates relative to 6G/6G conjugates” value is recorded as “approximately one tenth”. The “Concentrations of 6S and its conjugates in the portal blood” value in data set [4] (rat portal blood after oral TU-100) was “below 20 ng/mL”. In data set [2] (β-glucuronidase treatment +), the “% of ingested TU-100, Max” value came to 0.8% and the “% of ingested TU-100, Median” value is listed as 0.4%. The “% of ingested TU-100, Median” value in data set [2] (β-glucuronidase treatment −) is given as “B.L.Q”. Moreover, in data set [5], the “Isotope labels recovered in the urine” value is listed as “about 90%”.
